Data from ChEMBL document CHEMBL1155883, “5-Alkyl-6-benzyl-2-(2-oxo-2-phenylethylsulfanyl)pyrimidin-4(3H)-ones, a series of anti-HIV-1 agents of the dihydro-alkoxy-benzyl-oxopyrimidine family with peculiar structure-activity relationship profile” (J Med Chem, 2008).

What was measured:
[1] = Selectivity index, ratio of CC50 for human MT4 cells to EC50 for HIV1 NL4-3; format: toxicity, cell-based; conditions: read-out: Ratio CC50/EC50
Procedure, shortened: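 Computed as CC50/EC50. CC50 comes from MTT viability of mock-infected MT-4 cells and EC50 from MTT protection of NL4-3-infected MT-4 cells, both read at day 5.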

[2] = Cytotoxicity against human MT4 cells by MTT assay; format: cell-based
Procedure, shortened: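 Mock-infected MT-4 cells were exposed to a range of compound concentrations. Viability was read by MTT at day 5. CC50 is the concentration that kills 50% of uninfected cells. The top concentration was limited by compound precipitation in culture medium. Means ± SD from at least two or three experiments.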

[3] = tested on: Human immunodeficiency virus 1; test: Antiviral activity against HIV1 NL4-3 in human MT4 cells assessed as inhibition of virus-induced cytopathogenicity by MTT assay; format: functional, organism-based; conditions: Human immunodeficiency virus 1, NL4-3, MT4
Procedure, shortened: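 MT-4 lymphoid cells infected with wild-type HIV-1 NL4-3 in the presence of a range of compound concentrations. Viable cells were counted by MTT colorimetric read-out at day 5 post-infection. EC50 is the concentration giving 50% protection from virus-induced cytopathic effect. Means ± SD from at least two or three experiments.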

[4] = tested on: Human immunodeficiency virus type 1 reverse transcriptase (Human immunodeficiency virus 1), Q72547 [L100I]
[5] = tested on: Human immunodeficiency virus 1; test: Antiviral activity against HIV1 isolates with reverse transcriptase K103N mutation in human MT4 cells assessed as inhibition of virus-induced cytopathogenicity by MTT assay; format: functional, organism-based; conditions: Human immunodeficiency virus 1, MT4
Procedure, shortened: (§1)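 MT-4 lymphoid cells infected with HIV-1 carrying RT K103N, Y181C or Y188L, in the presence of different drug concentrations. Viable cells counted at day 5 postinfection by MTT colorimetric assay. EC50 is the concentration that inhibits 50% of the HIV-induced cytopathic effect.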

[6] = tested on: Human immunodeficiency virus 1; test: Resistance index, ratio of ID50 for reverse transcriptase K103N mutant to IC50 for wild-type HIV1 sreverse transcriptase
Procedure, shortened: (§2)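 Recombinant wt and K103N, L100I or Y181I HIV-1 RT (>95% pure), 2-4 nM. RNA-dependent DNA polymerase assay on 0.5 µg poly(rA)/oligo(dT) 10:1 (0.3 µM 3'-OH ends) with 10 µM [3H]-dTTP and 8% final DMSO. Aliquots taken every 2 min. Inhibitor range 0.2-5× ID50, fitted to a noncompetitive model. Fold resistance is mutant ID50 divided by wt ID50.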

[7] = tested on: Human immunodeficiency virus 1; test: Resistance index, ratio of EC50 for drug-resistant HIV1 isolate with reverse transcriptase Y181C mutation to EC50 for wild type HIV1 NL4-3; format: functional
Procedure, shortened: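 Fold resistance is the EC50 against the K103N, Y181C or Y188L mutant strain divided by the EC50 against wt NL4-3. Each EC50 is from MT-4 cells infected in the presence of different drug concentrations, with viability read by MTT at day 5 postinfection.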

[8] = tested on: Human immunodeficiency virus type 1 reverse transcriptase (Human immunodeficiency virus 1), Q72547 [K103N]
[9] = tested on: Human immunodeficiency virus 1; test: Antiviral activity against HIV1 isolates with reverse transcriptase Y181C mutation in human MT4 cells assessed as inhibition of virus-induced cytopathogenicity by MTT assay; format: functional, organism-based; conditions: Human immunodeficiency virus 1, MT4; procedure, shortened: as §1
[10] = tested on: Human immunodeficiency virus 1; test: Antiviral activity against HIV1 isolates with reverse transcriptase Y188L mutation in human MT4 cells assessed as inhibition of virus-induced cytopathogenicity by MTT assay; format: functional, organism-based; conditions: Human immunodeficiency virus 1, MT4; procedure, shortened: as §1
[11] = target: Human immunodeficiency virus type 1 reverse transcriptase (Human immunodeficiency virus 1) (UniProt Q72547)
[12] = tested on: Human immunodeficiency virus 1; test: Resistance index, ratio of ID50 for reverse transcriptase Y181I mutant to IC50 for wild-type HIV1 reverse transcriptase; procedure, shortened: as §2
[13] = tested on: Human immunodeficiency virus type 1 reverse transcriptase (Human immunodeficiency virus 1), Q72547 [Y181I]

Compound | selectivity ratio [1] | CC50 [2] | EC50 [3] | ID50 [4] | EC50 [5] | Ratio [6] | Ratio EC50 [7] | ID50 [8] | EC50 [9] | EC50 [10] | ID50 [11] | Ratio [12] | ID50 [13]
O=C(CSc1nc(Cc2c(F)cccc2F)cc(=O)[nH]1)c1ccccc1 | > 67 | > 67 µM | 1 µM | – | – | – | – | – | – | – | – | – | –
CCc1c(Cc2c(F)cccc2F)nc(SCC(=O)c2ccc(OC)cc2)[nH]c1=O | > 6440 | > 58 µM | 0.009 µM | > 40 µM | > 58 µM | 110 | 28 | 3.41 µM | 0.25 µM | > 58 µM | 0.031 µM | 19 | 0.58 µM
Cc1c(Cc2c(F)cccc2F)nc(SCc2ccccn2)[nH]c1=O | > 7 | > 70 µM | 10.1 µM | – | – | – | – | – | – | – | – | – | –
O=C(CSc1nc(Cc2c(F)cccc2F)cc(=O)[nH]1)c1ccc([N+](=O)[O-])cc1 | > 3 | 22 µM | 8.4 µM | – | – | – | – | – | – | – | – | – | –
O=c1cc(Cc2c(F)cccc2F)nc(Sc2ccccc2)[nH]1 | > 54 | > 76 µM | 1.4 µM | – | – | – | – | – | – | – | – | – | –
Cc1ccc(CSc2nc(Cc3c(F)cccc3F)c(C)c(=O)[nH]2)c(C)c1 | > 162 | > 65 µM | 0.4 µM | – | – | – | – | – | – | – | – | – | –
Cc1c(Cc2c(F)cccc2F)nc(SCc2cccnc2)[nH]c1=O | > 12 | > 70 µM | 5.9 µM | – | – | – | – | – | – | – | – | – | –
Cc1c(Cc2c(F)cccc2F)nc(SCc2ccccc2)[nH]c1=O | > 538 | > 70 µM | 0.13 µM | – | – | – | – | – | – | – | – | – | –
CC(C)c1c(Cc2c(Cl)cccc2Cl)nc(SCC(=O)c2ccc(F)cc2)[nH]c1=O | > 844 | > 54 µM | 0.064 µM | – | > 54 µM | – | – | – | > 54 µM | > 54 µM | 0.02 µM | 1530 | 30.6 µM
Cc1c(Cc2c(F)cccc2F)nc(SCc2ccncc2)[nH]c1=O | > 1170 | > 70 µM | 0.06 µM | – | – | – | – | – | – | – | – | – | –
CC(=O)CSc1nc(Cc2c(F)cccc2F)cc(=O)[nH]1 | > 26 | > 81 µM | 3.1 µM | – | – | – | – | – | – | – | – | – | –
O=c1cc(Cc2c(F)cccc2F)nc(SCc2ccccc2)[nH]1 | > 730 | > 73 µM | 0.1 µM | – | – | – | – | – | – | – | – | – | –
O=C1Nc2ccc(Cl)cc2[C@@](C#CC2CC2)(C(F)(F)F)O1 [EFAVIRENZ] | – | > 3 µM | 0.007 µM | – | 0.39 µM | – | – | – | 0.044 µM | – | – | – | –
COc1ccc(C(=O)CSc2nc(Cc3c(Cl)cccc3Cl)c(C)c(=O)[nH]2)cc1 | > 836 | > 56 µM | 0.067 µM | > 40 µM | > 56 µM | – | 18 | > 40 µM | 1.2 µM | > 56 µM | 0.094 µM | 5 | 0.46 µM
Cc1cc(C)cc(CSc2nc(Cc3c(F)cccc3F)c(C)c(=O)[nH]2)c1 | > 5 | > 65 µM | 14 µM | – | – | – | – | – | – | – | – | – | –
COc1ccc(C(=O)CSc2nc(Cc3cccc4ccccc34)c(C(C)C)c(=O)[nH]2)cc1 | 6770 | 203 µM | 0.03 µM | – | – | – | – | – | – | – | – | – | –
COc1ccc(C(=O)CSc2nc(Cc3c(Cl)cccc3Cl)c(C(C)C)c(=O)[nH]2)cc1 | > 35000 | > 14 µM | 0.0004 µM | > 40 µM | > 14 µM | – | 575 | > 40 µM | 0.23 µM | > 14 µM | 0.014 µM | 1220 | 17.1 µM
O=C(CSc1nc(Cc2c(F)cccc2F)cc(=O)[nH]1)c1ccc(Cl)cc1 | > 6 | > 61 µM | 9.8 µM | – | – | – | – | – | – | – | – | – | –
O=c1cc(Cc2c(F)cccc2F)nc(SCCCc2ccccc2)[nH]1 | 160 | 32 µM | 0.2 µM | – | – | – | – | – | – | – | – | – | –
COc1ccc(C(=O)CSc2nc(Cc3c(Cl)cccc3Cl)cc(=O)[nH]2)cc1 | > 9 | > 11 µM | 1.22 µM | > 40 µM | > 11 µM | 694 | – | 37.5 µM | > 11 µM | > 11 µM | 0.054 µM | 2 | 0.11 µM
CC(C)c1c(Cc2c(F)cccc2Cl)nc(SCC(=O)c2ccc(F)cc2)[nH]c1=O | > 14000 | > 56 µM | 0.004 µM | – | > 56 µM | 1670 | 140 | 40 µM | 0.56 µM | > 55 µM | 0.024 µM | – | > 40 µM
COc1ccc(C(=O)CSc2nc(Cc3c(F)cccc3Cl)c(C(C)C)c(=O)[nH]2)cc1 | > 11000 | > 11 µM | 0.001 µM | > 40 µM | > 11 µM | – | 160 | > 40 µM | 0.16 µM | > 11 µM | 0.0007 µM | – | > 40 µM
CC(C)Sc1nc(Cc2c(F)cccc2F)cc(=O)[nH]1 | > 4940 | > 84 µM | 0.017 µM | – | – | – | – | – | – | – | – | – | –
Cc1c(Cc2c(F)cccc2F)nc(SC(C)C)[nH]c1=O | > 12800 | > 77 µM | 0.006 µM | – | – | – | – | – | – | – | – | – | –
O=c1cc(Cc2c(F)cccc2F)nc(SCc2c(F)cccc2F)[nH]1 | > 66 | > 66 µM | 1 µM | – | – | – | – | – | – | – | – | – | –
Cc1c(Cc2c(F)cccc2F)nc(SCc2ccc([N+](=O)[O-])cc2)[nH]c1=O | > 31 | > 37 µM | 1.2 µM | – | – | – | – | – | – | – | – | – | –
O=c1cc(Cc2c(F)cccc2F)nc(SCCc2ccccc2)[nH]1 | > 233 | > 70 µM | 0.3 µM | – | – | – | – | – | – | – | – | – | –
